Results as given in ChEMBL document CHEMBL1125186, “GABA-uptake inhibitors: construction of a general pharmacophore model and successful prediction of a new representative” (J Med Chem, 1991).
Values belong to the compound of their own block, whether it stands above or below them.

Assays:
[1] = species on record: Rattus norvegicus; experiment: Concentration required for 50% inhibition of GABA uptake in rat brain; format: functional
How it was run: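 Rat corpus striatum synaptosomes from a 0.32 M sucrose homogenate: 1000g spin, then 20000g pellet, both at 4 °C. Synaptosomes (1 mg protein) incubated 2 min at 37 °C in pH 7.4 Krebs-Ringer phosphate with 0.15 M NaCl, [3H]GABA (25–40 Ci/mmol) and test compound up to 10⁻⁴ M. Stopped by dilution with NaCl-free medium, centrifuged; pellet radioactivity counted. IC50 derived from the concentration range.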

[2] = Dissociation constant was measured by potentiometric titrations; format: physicochemical
How it was run: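 pKa determined by potentiometric titration; values are means of at least two determinations.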

[3] = Dissociation constant was measured as pKa1 by potentiometric titrations
[4] = Partition coefficient (logP); format: physicochemical; details: octanol/water
How it was run: (§1)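 Conventional shake-flask partitioning at room temperature, 1-octanol or cyclohexane against 0.15 M phosphate buffer pH 7.4. Compound in the aqueous phase quantified spectrophotometrically. Means of at least two determinations.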

[5] = Partition coefficient (logP) (cyclohexane); format: physicochemical; details: cyclohexane/phosphate buffer pH 7.4; how it was run: as §1
[6] = I/U is the ratio of zwitterionic (I) to that of unionized […]; format: ADME
How it was run: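 Ratio of zwitterionic (I) to un-ionized (U) species calculated by the Wegscheider method.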

[7] = Delta logPoct-cyc; format: ADME; details: octanol/water
How it was run: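 ΔP taken as log Poct minus log Pcyc. Both come from shake-flask partitioning at room temperature against 0.15 M phosphate buffer pH 7.4, with the aqueous phase read spectrophotometrically.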

[8] = Concentration required for 50% inhibition of GABA uptake in rat brain

Structure (SMILES): CCCC1CC=C(C(=O)OCC)CN1 (configuration not stated)
IC50 [1]: > 100 µM

Structure (SMILES): CCCC1CC=C(C(=O)O)CN1 (configuration not stated)
IC50 [1]: > 100 µM

Structure (SMILES): CN1CC(C(=O)O)=CCC1CCCCc1ccccc1 (configuration not stated)
IC50 [1]: > 100 µM

Structure (SMILES): CCOC(=O)C1=CCC(CC)NC1 (configuration not stated)
IC50 [1]: > 100 µM

Structure (SMILES): CC1CC=C(C(=O)O)CN1 (configuration not stated)
IC50 [1]: 40 µM

Structure (SMILES): CCC1CC=C(C(=O)O)CN1 (configuration not stated)
IC50 [1]: > 100 µM

The next lines start with results.

IC50 [1]: > 100 µM
Structure (SMILES): O=C(O)C1=CCC(CCCCc2ccccc2)NC1 (configuration not stated)

pKa2 [2]: 9.25 | IC50 [1]: 0.1 µM | pKa [3]: 3.79 | logP [4]: 0.71 | logP [5]: -2 | Ratio [6]: 7000 | delta logP [7]: 2.71
Structure (SMILES): Cl.O=C(O)C1=CCC(CCC(c2ccccc2)c2ccccc2)NC1 (configuration not stated)

IC50 [1]: 100 µM
Structure (SMILES): O=C(O)C1=CCC(CCc2ccccc2)NC1 (configuration not stated)

pKa2 [2]: 9.23 | logP [4]: 0.99 | logP [5]: -0.43 | Ratio [6]: 6000 | delta logP [7]: 1.43
Structure (SMILES): O=C(O)C1CCCN(CCC=C(c2ccccc2)c2ccccc2)C1 (configuration not stated)
pKa [8]: 3.57

IC50 [1]: 37 µM
Structure (SMILES): CCOC(=O)C1=CCC(CCC(c2ccccc2)c2ccccc2)NC1 (configuration not stated)
